Experimental data published in ChEMBL document CHEMBL1130336, “Polyanion inhibitors of human immunodeficiency virus and other viruses. 6. Micelle-like anti-HIV polyanionic compounds based on a carbohydrate core” (J Med Chem, 1997).

Assays:
[1] = system: CEM-4; assay: Concentration required to reduce the viability of uninfected CEM-4 cells by 50%; assay type: functional; details: Homo sapiens
Outline: (§1)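 Cytotoxicity in uninfected CEM-4 or MT-4 cells, measured as inhibition of cell growth. The value is the concentration that lowers viability by 50%.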

[2] = system: CEM-4; assay: Inhibitory concentration required to inhibit HIV-induced cytopathicity in CEM-4 cells by 50%; assay type: functional, cell-based; details: Homo sapiens
Outline: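 CEM-4 cells infected with HIV-1 (strain HTLV-III_B/LAI). The end point is 50% inhibition of HIV-induced cytopathicity.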

[3] = system: E6SM; assay: Concentration required to cause a microscopically detectable alteration of normal E6SM cell morphology; assay type: functional, cell-based; details: Homo sapiens, read-out: IC50
Outline: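 Minimum cytotoxic concentration, read microscopically as the level that causes a detectable alteration of normal cell morphology.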

[4] = system: E6SM; assay: Concentration required to reduce herpes simplex virus-1TK( B2006) inducted cytopathicity by 50% (E6SM cells); assay type: functional, cell-based; details: Homo sapiens
Outline: (§2)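 Virus was added in the presence of compound, and the cells were incubated until cytopathic effect was scored. The value is the concentration that reduces virus-induced CPE by 50%.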

[5] = system: E6SM; assay: Concentration required to reduce herpes simplex virus-1TK (F) inducted cytopathicity by 50% (E6SM cells); assay type: functional, cell-based; details: Homo sapiens; outline: as §2
[6] = system: E6SM; assay: Concentration required to reduce herpes simplex virus-1TK (KOS) inducted cytopathicity by 50% (E6SM cells); assay type: functional, cell-based; details: Homo sapiens; outline: as §2
[7] = system: E6SM; assay: Concentration required to reduce herpes simplex virus-1TK (McIntyre) inducted cytopathicity by 50% (E6SM cells); assay type: functional, cell-based; details: Homo sapiens; outline: as §2
[8] = system: E6SM; assay: Concentration required to reduce herpes simplex virus-1TK (VMW1837) inducted cytopathicity by 50% (E6SM cells); assay type: functional, cell-based; details: Homo sapiens; outline: as §2
[9] = system: E6SM; assay: Concentration required to reduce herpes simplex virus-2(196) inducted cytopathicity by 50% (E6SM cells); assay type: functional, cell-based; details: Homo sapiens; outline: as §2
[10] = system: E6SM; assay: Concentration required to reduce herpes simplex virus-2(G) inducted cytopathicity by 50% (E6SM cells); assay type: functional, cell-based; details: Homo sapiens; outline: as §2
[11] = system: Vaccinia virus; assay: Concentration required to reduce vaccinia virus-inducted cytopathicity by 50% (E6SM cells); assay type: functional, organism-based, Orthopoxvirus vaccinia; details: Orthopoxvirus vaccinia, E6SM
[12] = system: Human immunodeficiency virus 1; assay: Concentration required to inhibit by 50% human immunodeficiency virus-1 induced syncytium formation upon coculturing persistently HIV-infected HUT-78 cells with MOLT-4 cells; assay type: functional, organism-based; details: Human immunodeficiency virus 1, MOLT-4
Outline: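 MOLT-4 (clone 8) cells at 1 × 10^6 cells/mL, cocultured with an equal number of persistently infected HUT-78/HIV-1 or HUT-78/HIV-2 cells across a range of compound concentrations. Giant cells were counted under the microscope after 24 h of cocultivation. The value is the concentration giving 50% inhibition of syncytium formation.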

[13] = system: HEL; assay: Concentration required to inhibit HEL cell growth by 50%; assay type: functional, cell-based; details: Homo sapiens
[14] = system: HEL; assay: Concentration required to reduce human cytomegalo virus(AD-169) inducted cytopathicity by 50% (HEL cells); assay type: functional, cell-based; outline: as §2
[15] = system: HEL; assay: Concentration required to reduce human cytomegalo virus(Davis) inducted cytopathicity by 50% (HEL cells); assay type: functional, cell-based; outline: as §2
[16] = system: HeLa; assay: Concentration required to cause a microscopically detectable alteration of normal Hela cell morphology; assay type: functional, cell-based; details: Homo sapiens
[17] = system: HeLa; assay: Concentration required to reduce Coxsackie virus-inducted cytopathicity by 50% (HeLa cells); assay type: functional, cell-based; details: Homo sapiens
[18] = system: HeLa; assay: Concentration required to reduce polio-1 virus-inducted cytopathicity by 50% (HeLa cells); assay type: functional, cell-based; details: Homo sapiens
[19] = system: HeLa; assay: Concentration required to reduce vesicular stomatitis virus-inducted cytopathicity by 50% (HeLa cells); assay type: functional, cell-based; details: Homo sapiens
[20] = system: MT4; assay: Concentration required to reduce the viability of uninfected MT-4 cells by 50%; assay type: functional; details: Homo sapiens; outline: as §1
[21] = system: MT4; assay: Concentration required to inhibit human immunodeficiency virus-2 induced cytopathicity in MT-4 cells by 50%; assay type: functional, cell-based
Outline: (§3)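 MT-4 cells infected with HIV-1 (strain HTLV-III_B/LAI) or HIV-2 (strain LAV_ROD). The end point is 50% inhibition of virus-induced cytopathicity.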

[22] = system: Vero; assay: Concentration required to cause a microscopically detectable alteration of normal Vero cell morphology; assay type: functional, cell-based; details: Chlorocebus sabaeus
[23] = system: Vero; assay: Concentration required to reduce Coxsackie virus-inducted cytopathicity by 50% (Vero cells); assay type: functional, cell-based; details: Chlorocebus sabaeus
[24] = system: Vero; assay: Concentration required to reduce Junin virus-inducted cytopathicity by 50% (Vero cells); assay type: functional, cell-based; details: Chlorocebus sabaeus
[25] = system: Vero; assay: Concentration required to reduce forest virus-inducted cytopathicity by 50% (Vero cells); assay type: functional, cell-based; details: Chlorocebus sabaeus
[26] = system: Vero; assay: Concentration required to reduce Tacaribe virus-inducted cytopathicity by 50% (Vero cells); assay type: functional, cell-based; details: Chlorocebus sabaeus
[27] = system: Vero; assay: Concentration required to reduce parainfluenza-3 virus-inducted cytopathicity by 50% (Vero cells); assay type: functional, cell-based; details: Chlorocebus sabaeus
[28] = system: Vero; assay: Concentration required to reduce reovirus-1 inducted cytopathicity by 50% (Vero cells); assay type: functional, cell-based; details: Chlorocebus sabaeus
[29] = system: Vero; assay: Concentration required to reduce sindbis virus-inducted cytopathicity by 50% (Vero cells); assay type: functional, cell-based; details: Chlorocebus sabaeus
[30] = system: MT4; assay: Concentration required to inhibit human immunodeficiency virus-1 induced cytopathicity in MT-4 cells by 50%; assay type: functional, cell-based; outline: as §3
[31] = system: E6SM; assay: Concentration required to reduce herpes simplex virus-2(Lyons) inducted cytopathicity by 50% (E6SM cells); assay type: functional, cell-based; details: Homo sapiens; outline: as §2
[32] = system: Human immunodeficiency virus 2; assay: Concentration required to inhibit by 50% human immunodeficiency virus-2 induced syncytium formation upon coculturing persistently HIV-infected HUT-78 cells with MOLT-4 cells; details: HUT-78, MOLT-4

## CO[C@H]1O[C@H](COCCCSCC(=O)O)[C@@H](OCCCSCC(=O)O)[C@@H](OCCCSCC(=O)O)[C@H]1OCCCSCC(=O)O
[1]
  CC50: > 370 µM
[2]
  IC50: > 370 µM

## CO[C@H]1O[C@H](COCCCSC(CC(=O)O)C(=O)O)[C@@H](OCCCSC(CC(=O)O)C(=O)O)[C@@H](OCCCSC(CC(=O)O)C(=O)O)[C@H]1OCCCSC(CC(=O)O)C(=O)O (stereo partly drawn)
[1]
  CC50: > 265 µM
[2]
  IC50: 69 µM

## CO[C@H]1O[C@H](COCCCSCCC(=O)O)[C@@H](OCCCSCCC(=O)O)[C@@H](OCCCSCCC(=O)O)[C@H]1OCCCSCCC(=O)O
[1]
  CC50: > 346 µM
[2]
  IC50: > 346 µM

## O=S(=O)(O)CCSCCCOC[C@H]1O[C@@](COCCCSCCS(=O)(=O)O)(O[C@H]2O[C@H](COCCCSCCS(=O)(=O)O)[C@@H](OCCCSCCS(=O)(=O)O)[C@H](OCCCSCCS(=O)(=O)O)[C@H]2OCCCSCCS(=O)(=O)O)[C@@H](OCCCSCCS(=O)(=O)O)[C@@H]1OCCCSCCS(=O)(=O)O
[1]
  CC50: > 50.6 µM
[2]
  IC50: > 50.6 µM
[3]
  minimum cytotoxic concentration: > 203 µM
[4]
  IC50: > 203 µM
[5]
  IC50: > 101 µM
[6]
  IC50: > 101 µM
[7]
  IC50: > 101 µM
[8]
  IC50: > 101 µM
[9]
  IC50: > 101 µM
[10]
  IC50: > 101 µM
[11]
  IC50: > 101 µM
[12]
  IC50: > 127 µM
[13]
  IC50: > 25 µM
[14]
  IC50: > 25 µM
[15]
  IC50: > 25 µM
[16]
  IC50: > 101 µM
[17]
  IC50: > 51 µM
[18]
  IC50: > 51 µM
[19]
  IC50: > 51 µM
[20]
  CC50: > 127 µM
[21]
  IC50: > 127 µM
[22]
  IC50: > 101 µM
[23]
  IC50: > 101 µM
[24]
  IC50: > 25 µM
[25]
  IC50: > 101 µM
[26]
  IC50: > 25 µM
[27]
  IC50: > 101 µM
[28]
  IC50: > 101 µM
[29]
  IC50: > 101 µM
[30]
  IC50: > 127 µM
[31]
  IC50: > 101 µM
[32]
  IC50: > 127 µM

## O=C(O)CCSCCCOC[C@H]1O[C@@](COCCCSCCC(=O)O)(O[C@H]2O[C@H](COCCCSCCC(=O)O)[C@@H](OCCCSCCC(=O)O)[C@H](OCCCSCCC(=O)O)[C@H]2OCCCSCCC(=O)O)[C@@H](OCCCSCCC(=O)O)[C@@H]1OCCCSCCC(=O)O
[1]
  CC50: > 59.3 µM
[2]
  IC50: > 59.3 µM
[3]
  minimum cytotoxic concentration: > 237 µM
[4]
  IC50: > 237 µM
[5]
  IC50: > 237 µM
[6]
  IC50: > 237 µM
[7]
  IC50: > 237 µM
[8]
  IC50: > 237 µM
[9]
  IC50: > 237 µM
[10]
  IC50: > 237 µM
[11]
  IC50: > 237 µM
[12]
  IC50: > 148 µM
[13]
  IC50: > 30 µM
[16]
  IC50: > 119 µM
[17]
  IC50: > 119 µM
[18]
  IC50: > 119 µM
[19]
  IC50: > 119 µM
[20]
  CC50: > 148 µM
[21]
  IC50: > 148 µM
[22]
  IC50: > 119 µM
[23]
  IC50: > 59 µM
[24]
  IC50: > 12 µM
[25]
  IC50: > 59 µM
[26]
  IC50: > 12 µM
[27]
  IC50: > 59 µM
[28]
  IC50: > 59 µM
[29]
  IC50: > 59 µM
[30]
  IC50: 29 µM
[31]
  IC50: > 119 µM
[32]
  IC50: > 148 µM
